Measurements as given in ChEMBL document CHEMBL4152188, “Design, synthesis and biological evaluation of C(4) substituted monobactams as antibacterial agents against multidrug-resistant Gram-negative bacteria” (Eur J Med Chem, 2018).
In brackets after ≈: the same amount, converted by molar mass.

Columns and labels:
Format in all cases: functional
Escherichia coli [1] = assay: Selectivity index, ratio of MIC for against Escherichia coli isolate 210737 to MIC for Escherichia coli isolate 210737 in presence of BPL
Escherichia coli [2] = assay: Antibacterial activity against extended-spectrum beta-lactamase producing Escherichia coli isolate 106342 after 18 hrs by CLSI broth microdilution method; conditions: isolate 106342, 18 h
Escherichia coli [3] = assay: Antibacterial activity against extended-spectrum beta-lactamase producing Escherichia coli isolate 212648 after 18 hrs by CLSI broth microdilution method; conditions: isolate 212648, 18 h
Klebsiella pneumoniae [4] = assay: Antibacterial activity against KPC-2 producing Klebsiella pneumoniae isolate 209735 after 18 hrs by CLSI broth microdilution method; conditions: isolate 209735, 18 h
Escherichia coli [5] = assay: Antibacterial activity against extended-spectrum beta-lactamase producing Escherichia coli isolate 209285 after 18 hrs by CLSI broth microdilution method; conditions: isolate 209285, 18 h
Escherichia coli [6] = assay: Selectivity index, ratio of MIC for against extended-spectrum beta-lactamase producing Escherichia coli isolate 208687 to MIC for extended-spectrum beta-lactamase producing Escherichia coli isolate 208687 in presence of BPL
Klebsiella pneumoniae [7] = assay: Antibacterial activity against KPC-2 producing Klebsiella pneumoniae isolate 212423 after 18 hrs by CLSI broth microdilution method; conditions: isolate 212423, 18 h
Klebsiella pneumoniae [8] = assay: Selectivity index, ratio of MIC for against KPC-2 producing Klebsiella pneumoniae isolate 212232 to MIC for against KPC-2 producing Klebsiella pneumoniae isolate 212232 in presence of BPL
Klebsiella pneumoniae [9] = assay: Antibacterial activity against KPC-2 producing Klebsiella pneumoniae isolate 212232 after 18 hrs by CLSI broth microdilution method; conditions: isolate 212232, 18 h
Pseudomonas aeruginosa [10] = assay: Selectivity index, ratio of MIC for against IMP-4 producing Pseudomonas aeruginosa isolate 212886 to MIC for against IMP-4 producing Pseudomonas aeruginosa isolate 212886 in presence of BPL
Pseudomonas aeruginosa [11] = assay: Antibacterial activity against IMP-4 producing Pseudomonas aeruginosa isolate 212886 after 18 hrs in presence of BPL by CLSI broth microdilution method; conditions: isolate 212886, 18 h
In short: (§1)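 CLSI broth microdilution against clinical isolates (ESBL E. coli, KPC-2 MDR K. pneumoniae, IMP-4 MDR P. aeruginosa; five per species). Iron limitation: Mueller-Hinton broth supplemented with 16 mg/liter 2,2'-bipyridyl to complex iron and induce iron uptake systems. Read-out: MIC.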

Escherichia coli [12] = assay: Antibacterial activity against Escherichia coli isolate 210737 after 18 hrs by CLSI broth microdilution method; conditions: isolate 210737, 18 h
Pseudomonas aeruginosa [13] = assay: Antibacterial activity against IMP-4 producing Pseudomonas aeruginosa isolate 208247 after 18 hrs in presence of BPL by CLSI broth microdilution method; conditions: isolate 208247, 18 h; in short: as §1
Klebsiella pneumoniae [14] = assay: Selectivity index, ratio of MIC for against KPC-2 producing Klebsiella pneumoniae isolate 212423 to MIC for against KPC-2 producing Klebsiella pneumoniae isolate 212423 in presence of BPL
Pseudomonas aeruginosa [15] = assay: Selectivity index, ratio of MIC for against IMP-4 producing Pseudomonas aeruginosa isolate 209321 to MIC for against IMP-4 producing Pseudomonas aeruginosa isolate 209321 in presence of BPL
Klebsiella pneumoniae [16] = assay: Selectivity index, ratio of MIC for against KPC-2 producing Klebsiella pneumoniae isolate 212229 to MIC for against KPC-2 producing Klebsiella pneumoniae isolate 212229 in presence of BPL
Escherichia coli [17] = assay: Antibacterial activity against extended-spectrum beta-lactamase producing Escherichia coli isolate 212648 after 18 hrs in presence of BPL by CLSI broth microdilution method; conditions: isolate 212648, 18 h; in short: as §1
Klebsiella pneumoniae [18] = assay: Antibacterial activity against KPC-2 producing Klebsiella pneumoniae isolate 209735 after 18 hrs in presence of BPL by CLSI broth microdilution method; conditions: isolate 209735, 18 h; in short: as §1
Klebsiella pneumoniae [19] = assay: Antibacterial activity against KPC-2 producing Klebsiella pneumoniae isolate 212423 after 18 hrs in presence of BPL by CLSI broth microdilution method; conditions: isolate 212423, 18 h; in short: as §1
Pseudomonas aeruginosa [20] = assay: Antibacterial activity against IMP-4 producing Pseudomonas aeruginosa isolate 208247 after 18 hrs by CLSI broth microdilution method; conditions: isolate 208247, 18 h
Klebsiella pneumoniae [21] = assay: Antibacterial activity against KPC-2 producing Klebsiella pneumoniae isolate 212229 after 18 hrs in presence of BPL by CLSI broth microdilution method; conditions: isolate 212229, 18 h; in short: as §1
Klebsiella pneumoniae [22] = assay: Antibacterial activity against KPC-2 producing Klebsiella pneumoniae isolate 209632 after 18 hrs by CLSI broth microdilution method; conditions: isolate 209632, 18 h
Escherichia coli [23] = assay: Selectivity index, ratio of MIC for against extended-spectrum beta-lactamase producing Escherichia coli isolate 212648 to MIC for extended-spectrum beta-lactamase producing Escherichia coli isolate 212648 in presence of BPL
Pseudomonas aeruginosa [24] = assay: Antibacterial activity against IMP-4 producing Pseudomonas aeruginosa isolate 207272 after 18 hrs in presence of BPL by CLSI broth microdilution method; conditions: isolate 207272, 18 h; in short: as §1
Pseudomonas aeruginosa [25] = assay: Selectivity index, ratio of MIC for against IMP-4 producing Pseudomonas aeruginosa isolate 207272 to MIC for against IMP-4 producing Pseudomonas aeruginosa isolate 207272 in presence of BPL
Pseudomonas aeruginosa [26] = assay: Selectivity index, ratio of MIC for against IMP-4 producing Pseudomonas aeruginosa isolate 209471 to MIC for against IMP-4 producing Pseudomonas aeruginosa isolate 209471 in presence of BPL
Pseudomonas aeruginosa [27] = assay: Antibacterial activity against IMP-4 producing Pseudomonas aeruginosa isolate 209321 after 18 hrs by CLSI broth microdilution method; conditions: isolate 209321, 18 h
Pseudomonas aeruginosa [28] = assay: Antibacterial activity against IMP-4 producing Pseudomonas aeruginosa isolate 207272 after 18 hrs by CLSI broth microdilution method; conditions: isolate 207272, 18 h
Escherichia coli [29] = assay: Antibacterial activity against extended-spectrum beta-lactamase producing Escherichia coli isolate 208687 after 18 hrs by CLSI broth microdilution method; conditions: isolate 208687, 18 h
Escherichia coli [30] = assay: Selectivity index, ratio of MIC for against extended-spectrum beta-lactamase producing Escherichia coli isolate 106342 to MIC for extended-spectrum beta-lactamase producing Escherichia coli isolate 106342 in presence of BPL
Escherichia coli [31] = assay: Antibacterial activity against extended-spectrum beta-lactamase producing Escherichia coli isolate 209285 after 18 hrs in presence of BPL by CLSI broth microdilution method; conditions: isolate 209285, 18 h; in short: as §1
Escherichia coli [32] = assay: Selectivity index, ratio of MIC for against extended-spectrum beta-lactamase producing Escherichia coli isolate 209285 to MIC for extended-spectrum beta-lactamase producing Escherichia coli isolate 209285 in presence of BPL
Klebsiella pneumoniae [33] = assay: Selectivity index, ratio of MIC for against KPC-2 producing Klebsiella pneumoniae isolate 209735 to MIC for against KPC-2 producing Klebsiella pneumoniae isolate 209735 in presence of BPL
Pseudomonas aeruginosa [34] = assay: Antibacterial activity against IMP-4 producing Pseudomonas aeruginosa isolate 209471 after 18 hrs by CLSI broth microdilution method; conditions: isolate 209471, 18 h
Klebsiella pneumoniae [35] = assay: Antibacterial activity against KPC-2 producing Klebsiella pneumoniae isolate 212229 after 18 hrs by CLSI broth microdilution method; conditions: isolate 212229, 18 h
Escherichia coli [36] = assay: Antibacterial activity against Escherichia coli isolate 210737 after 18 hrs in presence of BPL by CLSI broth microdilution method; conditions: isolate 210737, 18 h; in short: as §1
Escherichia coli [37] = assay: Antibacterial activity against extended-spectrum beta-lactamase producing Escherichia coli isolate 208687 after 18 hrs in presence of BPL by CLSI broth microdilution method; conditions: isolate 208687, 18 h; in short: as §1
Pseudomonas aeruginosa [38] = assay: Selectivity index, ratio of MIC for against IMP-4 producing Pseudomonas aeruginosa isolate 208247 to MIC for against IMP-4 producing Pseudomonas aeruginosa isolate 208247 in presence of BPL
Klebsiella pneumoniae [39] = assay: Selectivity index, ratio of MIC for against KPC-2 producing Klebsiella pneumoniae isolate 209632 to MIC for against KPC-2 producing Klebsiella pneumoniae isolate 209632 in presence of BPL
Klebsiella pneumoniae [40] = assay: Antibacterial activity against KPC-2 producing Klebsiella pneumoniae isolate 212232 after 18 hrs in presence of BPL by CLSI broth microdilution method; conditions: isolate 212232, 18 h; in short: as §1
Escherichia coli [41] = assay: Antibacterial activity against extended-spectrum beta-lactamase producing Escherichia coli isolate 106342 after 18 hrs in presence of BPL by CLSI broth microdilution method; conditions: isolate 106342, 18 h; in short: as §1
Pseudomonas aeruginosa [42] = assay: Antibacterial activity against IMP-4 producing Pseudomonas aeruginosa isolate 212886 after 18 hrs by CLSI broth microdilution method; conditions: isolate 212886, 18 h
Pseudomonas aeruginosa [43] = assay: Antibacterial activity against IMP-4 producing Pseudomonas aeruginosa isolate 209471 after 18 hrs in presence of BPL by CLSI broth microdilution method; conditions: isolate 209471, 18 h; in short: as §1
Pseudomonas aeruginosa [44] = assay: Antibacterial activity against IMP-4 producing Pseudomonas aeruginosa isolate 209321 after 18 hrs in presence of BPL by CLSI broth microdilution method; conditions: isolate 209321, 18 h; in short: as §1
Klebsiella pneumoniae [45] = assay: Antibacterial activity against KPC-2 producing Klebsiella pneumoniae isolate 209632 after 18 hrs in presence of BPL by CLSI broth microdilution method; conditions: isolate 209632, 18 h; in short: as §1

CC(C)C(O/N=C(\C(=O)NC1C(=O)N(S(=O)(=O)O)C12CCC2)c1csc(N)n1)c1cc(=O)c(O)cn1O (stereo not given)
Selectivity Index (Escherichia coli [1]): 8
MIC (Escherichia coli [2]): 2 µg/mL (≈ 3.59 µM)
MIC (Escherichia coli [3]): 2 µg/mL (≈ 3.59 µM)
MIC (Klebsiella pneumoniae [4]): > 64 µg/mL
MIC (Escherichia coli [5]): 4 µg/mL (≈ 7.19 µM)
Selectivity Index (Escherichia coli [6]): 2
MIC (Klebsiella pneumoniae [7]): > 64 µg/mL
Selectivity Index (Klebsiella pneumoniae [8]): 2
MIC (Klebsiella pneumoniae [9]): 8 µg/mL (≈ 14.4 µM)
Selectivity Index (Pseudomonas aeruginosa [10]): 1
MIC (Pseudomonas aeruginosa [11]): 16 µg/mL
MIC (Escherichia coli [12]): 4 µg/mL (≈ 7.19 µM)
MIC (Pseudomonas aeruginosa [13]): 16 µg/mL
Selectivity Index (Klebsiella pneumoniae [14]): >8
Selectivity Index (Pseudomonas aeruginosa [15]): 2
Selectivity Index (Klebsiella pneumoniae [16]): 4
MIC (Escherichia coli [17]): 1 µg/mL
MIC (Klebsiella pneumoniae [18]): 8 µg/mL
MIC (Klebsiella pneumoniae [19]): 8 µg/mL
MIC (Pseudomonas aeruginosa [20]): 16 µg/mL (≈ 28.7 µM)
MIC (Klebsiella pneumoniae [21]): 8 µg/mL
MIC (Klebsiella pneumoniae [22]): > 64 µg/mL
Selectivity Index (Escherichia coli [23]): 2
MIC (Pseudomonas aeruginosa [24]): 32 µg/mL
Selectivity Index (Pseudomonas aeruginosa [25]): 1
Selectivity Index (Pseudomonas aeruginosa [26]): 1
MIC (Pseudomonas aeruginosa [27]): 32 µg/mL (≈ 57.5 µM)
MIC (Pseudomonas aeruginosa [28]): 32 µg/mL (≈ 57.5 µM)
MIC (Escherichia coli [29]): 1 µg/mL (≈ 1.8 µM)
Selectivity Index (Escherichia coli [30]): 2
MIC (Escherichia coli [31]): 2 µg/mL
Selectivity Index (Escherichia coli [32]): 2
Selectivity Index (Klebsiella pneumoniae [33]): >8
MIC (Pseudomonas aeruginosa [34]): 32 µg/mL (≈ 57.5 µM)
MIC (Klebsiella pneumoniae [35]): 32 µg/mL (≈ 57.5 µM)
MIC (Escherichia coli [36]): 0.5 µg/mL
MIC (Escherichia coli [37]): 0.5 µg/mL
Selectivity Index (Pseudomonas aeruginosa [38]): 1
Selectivity Index (Klebsiella pneumoniae [39]): >4
MIC (Klebsiella pneumoniae [40]): 4 µg/mL
MIC (Escherichia coli [41]): 1 µg/mL
MIC (Pseudomonas aeruginosa [42]): 16 µg/mL (≈ 28.7 µM)
MIC (Pseudomonas aeruginosa [43]): 32 µg/mL
MIC (Pseudomonas aeruginosa [44]): 16 µg/mL
MIC (Klebsiella pneumoniae [45]): 16 µg/mL
